Test results reported in ChEMBL document CHEMBL5376013, “Design, synthesis and biological evaluation of novel morpholinopyrimidine-5-carbonitrile derivatives as dual PI3K/mTOR inhibitors” (RSC Med Chem, 2024).

Tests used:
Type in all cases: functional
Details in all cases: read-out: GI
MDA-MB-231 = experiment: Antitumor activity against human MDA-MB-231 cells assessed as growth inhibition at 10 uM relative to control
How it was run: (§1)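 After drug addition, plates were incubated 48 h at 37 °C under 5% CO2. Adherent cells were fixed with cold TCA (10% final, 60 min, 4 °C) and suspension cells with 16% final TCA. Staining used 0.4% SRB in 1% acetic acid, solubilized in 10 mM trizma, read at A515. Percent growth was calculated from time-zero, control and treated absorbances.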

CCRF-CEM = experiment: Antitumor activity against human CCRF-CEM cells assessed as growth inhibition at 10 uM relative to control; how it was run: as §1
EKVX = experiment: Antitumor activity against human EKVX cells assessed as growth inhibition at 10 uM relative to control; how it was run: as §1
A498 = experiment: Antitumor activity against human A498 cells assessed as growth inhibition at 10 uM relative to control; how it was run: as §1
NCI/ADR-RES = experiment: Antitumor activity against human NCI-ADR-RES cells assessed as growth inhibition at 10 uM relative to control; how it was run: as §1
ACHN = experiment: Antitumor activity against human ACHN cells assessed as growth inhibition at 10 uM relative to control; how it was run: as §1
A549 = experiment: Antitumor activity against human A549 cells assessed as growth inhibition at 10 uM relative to control; how it was run: as §1
MDA-MB-435 = experiment: Antitumor activity against human MDA-MB-435 cells assessed as growth inhibition at 10 uM relative to control; how it was run: as §1
BT-549 = experiment: Antitumor activity against human BT-549 cells assessed as growth inhibition at 10 uM relative to control; how it was run: as §1
SK-OV-3 = experiment: Antitumor activity against human SK-OV-3 cells assessed as growth inhibition at 10 uM relative to control
How it was run: (§2)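 Drug exposure 48 h at 37 °C, 5% CO2. Adherent cells fixed with cold TCA (10% final), suspension cells with TCA (16% final). Stained with 0.4% SRB in 1% acetic acid, dissolved in 10 mM Tris, A515. Growth relative to time-zero and untreated control.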

CAKI-1 = experiment: Antitumor activity against human CAKI-1 cells assessed as growth inhibition at 10 uM relative to control; how it was run: as §1
NCI-H522 = experiment: Antitumor activity against human NCI-H522 cells assessed as growth inhibition at 10 uM relative to control; how it was run: as §1
SF-268 = experiment: Antitumor activity against human SF-268 cells assessed as growth inhibition at 10 uM relative to control; how it was run: as §1
SK-MEL-28 = experiment: Antitumor activity against human SK-MEL-28 cells assessed as growth inhibition at 10 uM relative to control; how it was run: as §2
SN12C = experiment: Antitumor activity against human SN12C cells assessed as growth inhibition at 10 uM relative to control; how it was run: as §2
786-0 = experiment: Antitumor activity against human 786-0 cells assessed as growth inhibition at 10 uM relative to control; how it was run: as §1
HCT-15 = experiment: Antitumor activity against human HCT-15 cells assessed as growth inhibition at 10 uM relative to control; how it was run: as §1
IGROV-1 = experiment: Antitumor activity against human IGROV-1 cells assessed as growth inhibition at 10 uM relative to control; how it was run: as §1
OVCAR-8 = experiment: Antitumor activity against human OVCAR-8 cells assessed as growth inhibition at 10 uM relative to control; how it was run: as §1
SK-MEL-2 = experiment: Antitumor activity against human SK-MEL-2 cells assessed as growth inhibition at 10 uM relative to control; how it was run: as §1
Hs-578T = experiment: Antitumor activity against human Hs-578T cells assessed as growth inhibition at 10 uM relative to control; how it was run: as §1
RXF 393 = experiment: Antitumor activity against human RXF 393 cells assessed as growth inhibition at 10 uM relative to control; how it was run: as §1
COLO 205 = experiment: Antitumor activity against human COLO 205 cells assessed as growth inhibition at 10 uM relative to control; how it was run: as §1
MOLT-4 = experiment: Antitumor activity against human MOLT-4 cells assessed as growth inhibition at 10 uM relative to control; how it was run: as §1
K562 = experiment: Antitumor activity against human K562 cells assessed as growth inhibition at 10 uM relative to control; how it was run: as §1
SNB-19 = experiment: Antitumor activity against human SNB-19 cells assessed as growth inhibition at 10 uM relative to control; how it was run: as §2
SF-539 = experiment: Antitumor activity against human SF-539 cells assessed as growth inhibition at 10 uM relative to control; how it was run: as §1
HL-60 = experiment: Antitumor activity against human HL-60 cells assessed as growth inhibition at 10 uM relative to control; how it was run: as §1
NCI-H460 = experiment: Antitumor activity against human NCI-H460 cells assessed as growth inhibition at 10 uM relative to control; how it was run: as §1
LOX IMVI = experiment: Antitumor activity against human LOX IMVI cells assessed as growth inhibition at 10 uM relative to control; how it was run: as §1
NCI-H23 = experiment: Antitumor activity against human NCI-H23 cells assessed as growth inhibition at 10 uM relative to control; how it was run: as §1
HCC 2998 = experiment: Antitumor activity against human HCC 2998 cells assessed as growth inhibition at 10 uM relative to control; how it was run: as §1
UACC-62 = experiment: Antitumor activity against human UACC-62 cells assessed as growth inhibition at 10 uM relative to control; how it was run: as §2
PC-3 = experiment: Antitumor activity against human PC-3 cells assessed as growth inhibition at 10 uM relative to control; how it was run: as §1
OVCAR-5 = experiment: Antitumor activity against human OVCAR-5 cells assessed as growth inhibition at 10 uM relative to control; how it was run: as §1
NCI-H322M = experiment: Antitumor activity against human NCI-H322M cells assessed as growth inhibition at 10 uM relative to control; how it was run: as §1
UO-31 = experiment: Antitumor activity against human UO-31 cells assessed as growth inhibition at 10 uM relative to control; how it was run: as §2
NCI-H226 = experiment: Antitumor activity against human NCI-H226 cells assessed as growth inhibition at 10 uM relative to control; how it was run: as §1
TK-10 = experiment: Antitumor activity against human TK-10 cells assessed as growth inhibition at 10 uM relative to control; how it was run: as §2
MCF7 = experiment: Antitumor activity against human MCF7 cells assessed as growth inhibition at 10 uM relative to control; how it was run: as §1
U-251 = experiment: Antitumor activity against human U-251 cells assessed as growth inhibition at 10 uM relative to control; how it was run: as §2
SR = experiment: Antitumor activity against human SR cells assessed as growth inhibition at 10 uM relative to control; how it was run: as §2
SK-MEL-5 = experiment: Antitumor activity against human SK-MEL-5 cells assessed as growth inhibition at 10 uM relative to control; how it was run: as §2
HT-29 = experiment: Antitumor activity against human HT-29 cells assessed as growth inhibition at 10 uM relative to control; how it was run: as §1
DU-145 = experiment: Antitumor activity against human DU-145 cells assessed as growth inhibition at 10 uM relative to control; how it was run: as §1
T47D = experiment: Antitumor activity against human T47D cells assessed as growth inhibition at 10 uM relative to control; how it was run: as §2

Measured: inhibition of growth at 10 µM

CSc1nc(O)c(C#N)c(-c2ccc(Cl)cc2)n1
11%: MCF7
< 1%: all other assays above
